Assays:
Kv1.5 channels = Kv1.5 channels (Homo sapiens, UniProt P22460); type: cell-based
Kv1.5 mutant channels = test: TEVC in Xenopus oocytes, Kv1.5 scanning mutants; type: cell-based, human
Kv3.1 = details: cited from earlier work
Kv1.3 = details: read-out: IC50 for block of Kv1.3; cited from earlier work
Kv1.5 A503L mutant = test: TEVC in Xenopus oocytes, Kv1.5 A503L mutant; type: cell-based, human; details: versus wild-type Kv1.5
Kv2.1 SP+CC mutant = test: TEVC in Xenopus oocytes, Kv2.1 SP+CC six-fold mutant; type: cell-based
How it was run: (§1)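 Stage IV–V X. laevis oocytes cultured at 18 °C for 1–13 d in HEPES-buffered saline, pH 7.4, with gentamycine and pyruvate. Two-electrode voltage clamp in modified ND96 (4 mM KCl, pH 7.5). Currents were evoked by 2-s pulses to +40 mV every 10 s from −80 mV. Compound was taken from a 10 mM DMSO stock.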

[1] = test system: Kv1.1, Kv1.2, Kv1.5 and Kv1.6 versus Kv2.1, Kv3.1 and Kv4.3; test: TEVC in Xenopus oocytes, block of different Kv channels; type: cell-based; details: 500 nM Psora-4, +40 mV
How it was run: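 Channels expressed in Xenopus oocytes and recorded by two-electrode voltage clamp in modified ND96 (96 mM NaCl, 4 mM KCl, 5 mM HEPES, pH 7.5). Cells were held at −80 mV and stepped to +40 mV for 2 s every 10 s. Test compound was applied at 500 nM from a 10 mM DMSO stock, and block was analysed at +40 mV.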

Kv1.5 = details: read-out: IC50 for block of Kv1.5; cited from earlier work
Kv2.1 = molecular target: T1, Kv2.1 (Homo sapiens, UniProt Q14721); test: TEVC in Xenopus oocytes, Kv2.1 wild type; type: cell-based; details: read-out: IC50 for Kv2.1
T1 sequence (Q14721 1-858): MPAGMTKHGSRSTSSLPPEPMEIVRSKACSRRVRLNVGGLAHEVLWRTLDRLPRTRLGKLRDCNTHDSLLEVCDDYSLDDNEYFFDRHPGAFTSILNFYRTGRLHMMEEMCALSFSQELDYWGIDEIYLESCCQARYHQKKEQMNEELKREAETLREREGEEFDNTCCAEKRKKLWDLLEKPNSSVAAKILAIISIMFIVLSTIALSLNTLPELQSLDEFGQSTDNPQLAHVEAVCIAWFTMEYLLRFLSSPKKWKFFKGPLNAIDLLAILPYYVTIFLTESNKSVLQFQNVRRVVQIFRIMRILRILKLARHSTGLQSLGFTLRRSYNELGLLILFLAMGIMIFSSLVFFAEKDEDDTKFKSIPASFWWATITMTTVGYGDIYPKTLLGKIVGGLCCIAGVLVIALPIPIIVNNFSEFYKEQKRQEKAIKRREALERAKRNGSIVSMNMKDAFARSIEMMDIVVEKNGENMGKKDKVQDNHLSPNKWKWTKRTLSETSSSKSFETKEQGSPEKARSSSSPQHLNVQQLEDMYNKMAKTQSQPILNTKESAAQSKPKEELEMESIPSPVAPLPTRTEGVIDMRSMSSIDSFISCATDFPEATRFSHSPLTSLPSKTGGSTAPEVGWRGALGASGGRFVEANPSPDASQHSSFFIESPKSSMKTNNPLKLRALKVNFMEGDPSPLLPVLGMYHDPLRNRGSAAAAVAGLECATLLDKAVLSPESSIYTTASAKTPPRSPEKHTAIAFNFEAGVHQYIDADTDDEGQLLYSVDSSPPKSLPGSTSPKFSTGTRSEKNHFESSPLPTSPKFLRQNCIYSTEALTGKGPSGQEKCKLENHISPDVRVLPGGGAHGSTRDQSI
How it was run: as §1

Kv1.5 channels, sequence (P22460 whole entry): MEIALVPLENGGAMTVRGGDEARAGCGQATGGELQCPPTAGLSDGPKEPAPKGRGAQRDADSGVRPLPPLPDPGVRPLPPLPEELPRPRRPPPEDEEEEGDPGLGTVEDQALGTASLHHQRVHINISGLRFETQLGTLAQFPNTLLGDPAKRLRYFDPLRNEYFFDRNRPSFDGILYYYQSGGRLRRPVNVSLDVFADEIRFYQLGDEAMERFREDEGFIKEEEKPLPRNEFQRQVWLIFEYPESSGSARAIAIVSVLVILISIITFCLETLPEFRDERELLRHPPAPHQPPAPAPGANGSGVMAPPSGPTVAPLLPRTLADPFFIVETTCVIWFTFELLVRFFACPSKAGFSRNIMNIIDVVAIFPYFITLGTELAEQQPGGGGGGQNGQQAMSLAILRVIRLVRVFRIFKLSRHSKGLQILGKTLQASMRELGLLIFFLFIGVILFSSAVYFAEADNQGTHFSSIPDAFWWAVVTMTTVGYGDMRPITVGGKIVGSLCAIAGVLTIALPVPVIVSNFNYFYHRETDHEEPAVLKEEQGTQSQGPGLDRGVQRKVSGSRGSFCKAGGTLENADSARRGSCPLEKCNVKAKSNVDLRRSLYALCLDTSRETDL

## CCCCC[N+](CCCCC)(CCCCC)CCCCC [TPA, tetrapentyl-ammonium]
Kv1.5 channels; TPA pre-applied, same conditions as TEA
  competition with Psora-4 in the central cavity: no apparent competition

## CCCCN1CCCCC1C(=O)Nc1c(C)cccc1C (centres unmarked) [bupivacaine]
Kv1.5 mutant channels; control pore blocker, side-pocket mutants
  inhibition of S4 and S4-S5 linker mutants: None of the mutations in the S4 segment or the S4–S5 linker reduced bupivacaine inhibition

## CC[N+](CC)(CC)CC [TEA, tetraethyl-ammonium]
Kv1.5 channels
  effect on inhibition by 100 nM Psora-4: prevented the otherwise complete inhibition
  effect on kinetics of Psora-4 block: slowed the kinetics of block

## O=c1ccc2c(OCCCCc3ccccc3)c3ccoc3cc2o1 [Psora-4]
Kv3.1
  block of other K+ channels including Kv3.1: micromolar range
Kv1.3
  IC50: […]
Kv1.5 A503L mutant
  increase of IC50 for A503L mutant: […]
Kv2.1 SP+CC mutant
  Hill coefficient for Kv2.1 SP+CC: […]
Kv2.1 SP+CC mutant; read-out: IC50 for Kv2.1 SP+CC, six-fold mutant
  IC50: 580 nM
Kv1.5 mutant channels; mutants that strongly reduced potency, with the exception of I502A
  Hill coefficient of side-pocket and central cavity mutants: […]
Kv1.5 mutant channels; side-pocket hits versus wild-type Kv1.5
  increase of IC50 by S4, S4-S5 linker and S5 mutations: […]
[1]
  sensitivity of Kv1 subfamily members versus Kv2.1, Kv3.1 and Kv4.3: much more sensitive
Kv1.5
  IC50: […]
Kv2.1
  IC50: ~3900 nM
